Source: PubChem BioAssay AID463152 (The Scripps Research Institute Molecular Screening Center, 2010)

Target: Nuclear receptor ROR-alpha (Homo sapiens) (UniProt P35398)
Experiment: RORA inhibitor potency, reporter decrease, dose response, RORA inverse agonist project, cell-based, luminescence, assay provider (AID 463152)
Conditions: HEK293T GAL4-RORa LBD luciferase reporter, 20 h
Outline: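 Assay system: HEK293T with GAL4-RORα LBD and UAS-luciferase reporter / Repeats: n of 8 / Read-out: IC50 from four-parameter fit of signal relative to DMSO / Control set: DMSO-treated wells as reference / Times: 20 h compound exposure after 24 h reverse transfection / Signal: luminescence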

Sequence of Nuclear receptor ROR-alpha (Homo sapiens) (P35398 whole entry, looked up): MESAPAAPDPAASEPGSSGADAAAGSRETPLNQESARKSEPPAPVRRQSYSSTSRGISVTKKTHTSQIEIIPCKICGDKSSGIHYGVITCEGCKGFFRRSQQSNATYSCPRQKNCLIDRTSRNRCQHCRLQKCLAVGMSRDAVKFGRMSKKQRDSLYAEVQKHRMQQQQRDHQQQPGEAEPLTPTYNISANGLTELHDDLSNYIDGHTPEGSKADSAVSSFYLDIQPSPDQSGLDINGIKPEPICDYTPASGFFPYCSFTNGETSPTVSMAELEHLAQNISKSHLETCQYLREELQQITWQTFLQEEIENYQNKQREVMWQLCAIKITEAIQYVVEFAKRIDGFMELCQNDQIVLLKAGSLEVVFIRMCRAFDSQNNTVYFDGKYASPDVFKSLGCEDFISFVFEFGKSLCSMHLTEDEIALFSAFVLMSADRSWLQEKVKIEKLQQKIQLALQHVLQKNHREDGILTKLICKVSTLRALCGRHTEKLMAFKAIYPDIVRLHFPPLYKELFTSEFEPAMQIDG

## O=S(=O)(Nc1ccc(C(O)(C(F)(F)F)C(F)(F)F)cc1)c1cccs1
  IC50: 480 nM
